This passage reports Kd and kon results from publication PMC4577306 (Biochimica et biophysica acta, 2015).

One assay addresses human RIIα (Homo sapiens, UniProt P13861). In words: SPR kinetics of RIIα on immobilized neurochondrin peptides. The assay is classed as binding. The note with it: for kon: read-out: ka (apparent association rate constant). A digest of the protocol:
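Human RIIα purified by cAMP affinity chromatography. Test peptides dissolved in DMSO, amine-coupled to CM5 chips after 10 min NHS/EDC activation to about 1 RU, then blocked with 1 M ethanolamine-HCl pH 8.5, at 5 μL/min and 25 °C. Activated/deactivated reference flow cell. Running buffer 100 mM Tris, 150 mM NaCl, 0.005% Tween 20, pH 7.4, 25 °C. Surfaces regenerated with SDS, 4 M guanidinium-HCl and 1 M NaCl buffer.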

Assay [1] has as its target neurochondrin peptide II (human). In words: SPR. (In general: In SPR one partner is held on a chip, and binding of the other changes the refractive index at the surface.)
In assay [2] the target is neurochondrin peptide I (human). In words: SPR.

No end group written: not given here.

human RIIα, sequence (P13861 whole entry): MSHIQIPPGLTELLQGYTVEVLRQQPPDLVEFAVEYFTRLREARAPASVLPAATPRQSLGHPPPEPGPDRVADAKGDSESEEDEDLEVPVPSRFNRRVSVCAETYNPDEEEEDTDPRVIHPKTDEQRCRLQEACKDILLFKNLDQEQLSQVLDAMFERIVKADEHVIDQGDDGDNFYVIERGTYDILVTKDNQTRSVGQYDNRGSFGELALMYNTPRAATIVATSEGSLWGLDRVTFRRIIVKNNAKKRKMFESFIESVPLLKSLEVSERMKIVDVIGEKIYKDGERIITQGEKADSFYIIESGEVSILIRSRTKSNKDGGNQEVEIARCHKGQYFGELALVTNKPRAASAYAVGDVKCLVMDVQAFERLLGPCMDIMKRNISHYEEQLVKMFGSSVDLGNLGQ

On to YAGDIDAKTRRRIFDAVGFTF-NH2 [peptide I], for which, at human RIIα, the affinity, expressed as Kd, was 9.3 ± 3.1 nM and the kon was 120000 ± 1e+09 M⁻¹ s⁻¹.
Turning to “human RIIα subunit of cAMP-dependent protein kinase (PKA) (from UniProt P13861 1-404) (natural protein)”, the Kd (in general, the constant that tells how readily two partners part at equilibrium) in assay [1] stood at 9.6 nM; in assay [2] it was 9.3 nM.
With KLSSWQRNPALKLAARLAHA-NH2 [peptide II], at human RIIα, binding was put at a Kd of 9.6 ± 4.8 nM and the kon is 110000 ± 5e+09 M⁻¹ s⁻¹.
